Here are results for nine molecules from ChEMBL document CHEMBL1133167, “Synthesis and opioid receptor affinity of morphinan and benzomorphan derivatives: mixed kappa agonists and mu agonists/antagonists as potential pharmacotherapeutics for cocaine dependence” (J Med Chem, 2000).

The target of one test is Mu-type opioid receptor (Cavia porcellus, UniProt P97266). The experiment in a line: Binding affinity towards Opioid receptor mu 1 by displacing the radioligand [3H]DAMGO from guinea pig brain membrane. The gist of the method:
(§1)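 Guinea pig brain membranes (homogenised, preincubated 37 °C 30 min, washed), 500 µg protein, with 12 concentrations of compound in 50 mM Tris-HCl pH 7.5 at 25 °C for 60 min. Nonspecific binding defined with 1 µM naloxone. Glass-fibre filtration, with PEI-soaked filters for kappa. IC50 by log-probit fit; three experiments in triplicate, mean ± SEM.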

The next test is filed under the species Cavia porcellus. The experiment in a line: Selectivity kappa/delta.
The target in test [1] is Opioid receptor (mu and kappa) (Cavia porcellus) (UniProt P41144+P97266). The experiment in a line: Selectivity kappa/mu. It counts as protein assay.
Test [2] addresses Kappa-type opioid receptor (Cavia porcellus, UniProt P41144). The experiment in a line: Binding affinity towards Opioid receptor kappa 1 by displacing the radioligand [3H]U-69593 from guinea pig brain membrane. The gist of the method:
as §1

The nature of test [3]: Binding affinity towards Opioid receptor delta 1 by displacing the radioligand [3H]naltrindole from guinea pig brain membrane.

Where a name gives a salt, the structure may show the parent alone.

Chain of Kappa-type opioid receptor (P41144 whole entry): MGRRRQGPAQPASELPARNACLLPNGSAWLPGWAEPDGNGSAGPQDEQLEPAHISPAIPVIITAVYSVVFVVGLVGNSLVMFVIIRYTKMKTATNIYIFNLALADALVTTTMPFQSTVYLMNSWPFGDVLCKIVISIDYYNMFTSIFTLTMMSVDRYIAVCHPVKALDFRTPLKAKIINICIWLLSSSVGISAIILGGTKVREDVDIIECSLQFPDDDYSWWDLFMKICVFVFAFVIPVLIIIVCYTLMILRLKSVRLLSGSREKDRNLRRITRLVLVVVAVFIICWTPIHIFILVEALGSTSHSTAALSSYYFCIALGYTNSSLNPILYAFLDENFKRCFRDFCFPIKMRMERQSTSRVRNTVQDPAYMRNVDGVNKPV
Chain of Opioid receptor (mu and kappa) (Cavia porcellus) (P41144 whole entry, looked up): as the sequence (P41144 whole entry) above
Chain of Opioid receptor (mu and kappa) (Cavia porcellus) (P97266 whole entry, looked up): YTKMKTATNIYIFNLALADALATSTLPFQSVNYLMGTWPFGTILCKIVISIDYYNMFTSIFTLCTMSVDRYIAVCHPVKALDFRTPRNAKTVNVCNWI
Chain of Mu-type opioid receptor (P97266 whole entry): as the sequence (P97266 whole entry, looked up) above

For `CN1CC[C@]23CCCC[C@H]2[C@H]1Cc1ccc(O)cc13` [LEVORPHANOL HYDROCHLORIDE], the values for the Ki (at Mu-type opioid receptor; in test [2]) were […] and 2.3 nM, respectively. For the same molecule, the Selectivity in the test listed under Cavia porcellus was […]; in test [1], […].
The matching figures for `O=C1c2ccc(O)cc2C23CCCCC2C1N(CC1CCCO1)CC3` (single isomer, unassigned; (-)): 0.38 nM, 0.18 nM, 6 and 2.
In the same order, the values of `O=C1c2ccc(O)cc2C23CCCCC2C1N(CC1CC1)CC3` (single isomer, unassigned; (-)) are 240 nM, 24 nM, 6 and 1.
As to `CC[C@@]12CCN(CC3CC3)C(C(=O)c3ccc(O)cc31)[C@@H]2C` [ETHYLKETOCYCLAZOCINE], the results for the Ki (on Mu-type opioid receptor; in test [3]) were 0.78 nM and 3.4 nM, respectively.
For the molecule `Oc1ccc2c(c1)[C@@]13CCCC[C@H]1[C@@H](C2)N(CC1CC1)CC3` [CYCLORPHAN], affinity in test [2] was put at a Ki of 0.053 nM.
The same measure, in the same setting: under `C[C@H]1C2C(=O)c3ccc(O)cc3[C@@]1(C)CCN2CC1CCCO1` (some centres not stated) stands 720 nM.
With `Oc1ccc2c(c1)[C@@]13CCCCC1[C@@H](C2)N(C[C@@H]1CCCO1)CC3` (some centres not stated), the Ki was 0.01 nM at Mu-type opioid receptor and 0.15 nM in test [2]. Further, the Selectivity in the test listed under Cavia porcellus is 2; in test [1], 0.066.
Take `C[C@H]1[C@H]2Cc3ccc(O)cc3[C@]1(C)CCN2CC1CC1` [CYCLAZOCINE]: the Ki in test [2] amounted to 0.052 nM.
On the same count and under the same terms, then `Oc1ccc2c(c1)[C@@]13CCCC[C@H]1[C@@H](C2)N(CC1CCC1)CC3` [BUTORPHAN], with 0.073 nM.

As a reminder, the Ki is the dissociation constant of the complex between target and ligand, obtained from inhibition or displacement. A low value points to tighter binding.
